In ChEMBL document CHEMBL4689842, “EUbOPEN Chemogenomics Library wave 1” (2021):

Tested on: Fibroblast
Experiment: Multiplex assay against human fibroblast
Format: toxicity, cell-based
Procedure, shortened: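 With compound added, live cells were imaged on a CQ1 microscope at 37°C and 5% CO2; staining with Hoechst33342, BioTracker Green Microtubule Cytoskeleton Dye, MitoTracker Red and Annexin V Alexa Fluor 680 had been done at seeding. The CellPathfinder machine-learning gating scheme split cells into Hoechst high-intensity objects or normal cells, normal cells into healthy, pyknosed or fragmented nuclei, and pyknosed cells into mitotic or apoptotic. The tubulin, mitochondrial-mass and membrane-permeability phenotypes are per cents of healthy-nucleus cells.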

[1] = 12 h, 1 µM, compound concentration 1 uM, replicate 1
[2] = 12 h, 1 µM, compound concentration 1 uM, replicate 2
[3] = 12 h, 10 µM, compound concentration 10 uM, replicate 1
[4] = 12 h, 10 µM, compound concentration 10 uM, replicate 2
[5] = 24 h, 1 µM, compound concentration 1 uM, replicate 1
[6] = 24 h, 1 µM, compound concentration 1 uM, replicate 2
[7] = 24 h, 10 µM, compound concentration 10 uM, replicate 1
[8] = 24 h, 10 µM, compound concentration 10 uM, replicate 2
[9] = 48 h, 1 µM, compound concentration 1 uM, replicate 1
[10] = 48 h, 1 µM, compound concentration 1 uM, replicate 2
[11] = 48 h, 10 µM, compound concentration 10 uM, replicate 1
[12] = 48 h, 10 µM, compound concentration 10 uM, replicate 2

Cc1ccc(S(=O)(=O)NC2c3ccccc3Oc3ccccc32)cc1
Population Apoptotic (%) [1]: 57%
Population Fragmented Nuclei (%) [1]: 25%
Population Healthy Nuclei (%) [1]: 46%
Population Hoechst High Intensity Objects (%) [1]: 11%
Population Membrane Permeable-Phenotype (%) [1]: 25%
Population Mitochondria Different-Phenotype (%) [1]: 6%
Population Mitotic Cells (%) [1]: 42%
Population Normal (%) [1]: 88%
Population Pyknosed Nuclei (%) [1]: 27%
Population Tubulin-Different-Phenotype (%) [1]: 27%
Total Cell Count [1]: 105
Population Apoptotic (%) [2]: 0%
Population Fragmented Nuclei (%) [2]: 10%
Population Healthy Nuclei (%) [2]: 76%
Population Hoechst High Intensity Objects (%) [2]: 4%
Population Membrane Permeable-Phenotype (%) [2]: 0%
Population Mitochondria Different-Phenotype (%) [2]: 16%
Population Mitotic Cells (%) [2]: 100%
Population Normal (%) [2]: 95%
Population Pyknosed Nuclei (%) [2]: 12%
Population Tubulin-Different-Phenotype (%) [2]: 2%
Total Cell Count [2]: 49
Population Apoptotic (%) [3]: 80%
Population Fragmented Nuclei (%) [3]: 41%
Population Healthy Nuclei (%) [3]: 41%
Population Hoechst High Intensity Objects (%) [3]: 17%
Population Membrane Permeable-Phenotype (%) [3]: 56%
Population Mitochondria Different-Phenotype (%) [3]: 54%
Population Mitotic Cells (%) [3]: 20%
Population Normal (%) [3]: 82%
Population Pyknosed Nuclei (%) [3]: 16%
Population Tubulin-Different-Phenotype (%) [3]: 17%
Total Cell Count [3]: 218
Population Apoptotic (%) [4]: 95%
Population Fragmented Nuclei (%) [4]: 42%
Population Healthy Nuclei (%) [4]: 34%
Population Hoechst High Intensity Objects (%) [4]: 6%
Population Membrane Permeable-Phenotype (%) [4]: 44%
Population Mitochondria Different-Phenotype (%) [4]: 0%
Population Mitotic Cells (%) [4]: 4%
Population Normal (%) [4]: 93%
Population Pyknosed Nuclei (%) [4]: 23%
Population Tubulin-Different-Phenotype (%) [4]: 50%
Total Cell Count [4]: 106
Population Apoptotic (%) [5]: 50%
Population Fragmented Nuclei (%) [5]: 26%
Population Healthy Nuclei (%) [5]: 51%
Population Hoechst High Intensity Objects (%) [5]: 19%
Population Membrane Permeable-Phenotype (%) [5]: 28%
Population Mitochondria Different-Phenotype (%) [5]: 10%
Population Mitotic Cells (%) [5]: 50%
Population Normal (%) [5]: 80%
Population Pyknosed Nuclei (%) [5]: 22%
Population Tubulin-Different-Phenotype (%) [5]: 53%
Total Cell Count [5]: 119
Population Apoptotic (%) [6]: 25%
Population Fragmented Nuclei (%) [6]: 5%
Population Healthy Nuclei (%) [6]: 88%
Population Hoechst High Intensity Objects (%) [6]: 7%
Population Membrane Permeable-Phenotype (%) [6]: 7%
Population Mitochondria Different-Phenotype (%) [6]: 15%
Population Mitotic Cells (%) [6]: 75%
Population Normal (%) [6]: 92%
Population Pyknosed Nuclei (%) [6]: 6%
Population Tubulin-Different-Phenotype (%) [6]: 13%
Total Cell Count [6]: 65
Population Apoptotic (%) [7]: 75%
Population Fragmented Nuclei (%) [7]: 35%
Population Healthy Nuclei (%) [7]: 53%
Population Hoechst High Intensity Objects (%) [7]: 16%
Population Membrane Permeable-Phenotype (%) [7]: 64%
Population Mitochondria Different-Phenotype (%) [7]: 43%
Population Mitotic Cells (%) [7]: 25%
Population Normal (%) [7]: 83%
Population Pyknosed Nuclei (%) [7]: 11%
Population Tubulin-Different-Phenotype (%) [7]: 28%
Total Cell Count [7]: 170
Population Apoptotic (%) [8]: 100%
Population Fragmented Nuclei (%) [8]: 10%
Population Healthy Nuclei (%) [8]: 68%
Population Hoechst High Intensity Objects (%) [8]: 4%
Population Membrane Permeable-Phenotype (%) [8]: 20%
Population Mitochondria Different-Phenotype (%) [8]: 14%
Population Mitotic Cells (%) [8]: 0%
Population Normal (%) [8]: 95%
Population Pyknosed Nuclei (%) [8]: 21%
Population Tubulin-Different-Phenotype (%) [8]: 43%
Total Cell Count [8]: 84
Population Apoptotic (%) [9]: 42%
Population Fragmented Nuclei (%) [9]: 33%
Population Healthy Nuclei (%) [9]: 50%
Population Hoechst High Intensity Objects (%) [9]: 19%
Population Membrane Permeable-Phenotype (%) [9]: 22%
Population Mitochondria Different-Phenotype (%) [9]: 4%
Population Mitotic Cells (%) [9]: 57%
Population Normal (%) [9]: 80%
Population Pyknosed Nuclei (%) [9]: 15%
Population Tubulin-Different-Phenotype (%) [9]: 37%
Total Cell Count [9]: 111
Population Apoptotic (%) [10]: 75%
Population Fragmented Nuclei (%) [10]: 17%
Population Healthy Nuclei (%) [10]: 75%
Population Hoechst High Intensity Objects (%) [10]: 14%
Population Membrane Permeable-Phenotype (%) [10]: 15%
Population Mitochondria Different-Phenotype (%) [10]: 6%
Population Mitotic Cells (%) [10]: 25%
Population Normal (%) [10]: 85%
Population Pyknosed Nuclei (%) [10]: 6%
Population Tubulin-Different-Phenotype (%) [10]: 34%
Total Cell Count [10]: 68
Population Apoptotic (%) [11]: 42%
Population Fragmented Nuclei (%) [11]: 27%
Population Healthy Nuclei (%) [11]: 66%
Population Hoechst High Intensity Objects (%) [11]: 7%
Population Membrane Permeable-Phenotype (%) [11]: 20%
Population Mitochondria Different-Phenotype (%) [11]: 2%
Population Mitotic Cells (%) [11]: 57%
Population Normal (%) [11]: 92%
Population Pyknosed Nuclei (%) [11]: 5%
Population Tubulin-Different-Phenotype (%) [11]: 26%
Total Cell Count [11]: 133
Population Apoptotic (%) [12]: 80%
Population Fragmented Nuclei (%) [12]: 20%
Population Healthy Nuclei (%) [12]: 72%
Population Hoechst High Intensity Objects (%) [12]: 14%
Population Membrane Permeable-Phenotype (%) [12]: 25%
Population Mitochondria Different-Phenotype (%) [12]: 3%
Population Mitotic Cells (%) [12]: 20%
Population Normal (%) [12]: 85%
Population Pyknosed Nuclei (%) [12]: 6%
Population Tubulin-Different-Phenotype (%) [12]: 50%
Total Cell Count [12]: 84
